# Sampled rows, rich in hits. Any-hit rate of the full collection: about 2.9%.
# MEKK2wt PB1 HTS – modulators of MEK5 binding to wildtype MEKK2, primary screen, biochemical, multiplex bead flow cytometry, Alexa488-MEK5. Alexa488-MEK5 binding to MEKK2 WT; actives lie on both sides. 1.1% of 290,000 active. binding response (% of control), % at 10 µM. Mitogen-activated protein kinase kinase kinase 2 (Homo sapiens), Q9Y2U5; in the data active = binding response below about 67% or above about 130%
# MEKK2 mut-MEK5 – MEK5 binding signal on mutant MEKK2 PB1, primary screen, biochemical, multiplex bead flow cytometry, Alexa488-MEK5; Alexa488-MEK5 binding to MEKK2 mutant; percent response, % at 10 µM; 0.35% of 290,000 active; AID 1530, 2009; in the data active = percent response above about 24%, passing the limit was not always enough
# Apaf1 inhib – inhibitors of human Apaf-1 apoptosome, primary screen, biochemical, DEVD-Rh110 fluorescence, uHTS. Apoptotic protease-activating factor 1 (Homo sapiens), O14727. reconstituted apoptosome caspase-3 activity. inhibition, % at 20 µM. 0.71% of 330,000 active; active = inhibition of at least 40% at 20 µM;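 also: plate controls were DMSO wells for no effect and DEVD-CHO caspase inhibitor wells for full effect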
#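 Material: reconstituted apoptosome with Apaf-1, cytochrome c, caspase-9, procaspase-3, dATP / Buffer or medium: pH 7.5 Hepes buffer with CHAPS, BSA, DTT / Also added: cytochrome c with DEVD-Rh110 / Schedule: compound with Apaf-1, dATP, procaspase-3 30 min, then 50 min reaction, room temperature / Technique: rhodamine 110 fluorescence at Ex 480/Em 540 nm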
# MEKK3 PB1 HTS – modulators of MEKK3-MEK5 PB1 binding, primary screen, biochemical, wildtype MEKK3, multiplex bead flow cytometry, Alexa488-MEK5; Mitogen-activated protein kinase kinase kinase 3 (Homo sapiens), Q99759; bead-based flow cytometry, Alexa488-MEK5 binding to MEKK3; actives lie on both sides; 0 = blocked by unlabeled MEK5, 100 = vehicle; binding response (% of control), % at 10 µM; 1.4% of 290,000 active; AID 1529, 2009;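 active = binding response more than 3 SD above or below the average of its plate-row segment, actives on both sides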;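 also: Alexa488 bead fluorescence after subtracting the streptavidin-only scavenger bead signal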
# UBC13 polyUb – UBC13 polyubiquitin chain formation inhibitors, primary screen, biochemical, TR-FRET, uHTS; Ubiquitin-conjugating enzyme E2 N (Homo sapiens), P61088; inhibition, % at 20 µM; 0.47% of 330,000 active; AID 485273, 2010; in the data active = inhibition above about 45%, passing the limit was not always enough
# * hit, by the source's call; x = not tested or not shown; [ ] = dose if it differs, or a comment.
SMILES,MEKK2wt PB1 HTS,MEKK2 mut-MEK5,Apaf1 inhib,MEKK3 PB1 HTS,UBC13 polyUb
COC(=O)c1c(C)nc(C)c(C(=O)OC)c1-c1cccs1,93,64*,-12,87,14
O=C1c2c(O)ccc(O)c2C(=O)c2c(NCCNCCO)ccc(NCCNCCO)c21,x,x,78*,x,34
CCCN1CCc2c(sc(NC(=O)c3ccc(S(=O)(=O)N4CCN(C(=O)OCC)CC4)cc3)c2C(N)=O)C1,4.0*,4,14,102,-15
O=C(CN1CCN(c2ccccc2O)CC1)Nc1ccc2c(c1)CCC2,114,15,10,104,-23
CC1=NN(c2ccc(C(=O)O)cc2)C(=O)/C1=C/c1ccc(-c2ccccc2F)o1,102,3,58*,104,-34
Cc1ccc(Cn2cccc(NS(C)(=O)=O)c2=O)cc1,100,0,1,101,-10
CCc1ccc(S(=O)(=O)N/N=C\c2ccc3c(c2)OCO3)cc1,104,3,3,106,-11
C#CCOCCOCCOCCNc1nc(N2CCN(C(=O)[C@H](CCCCN)n3cc(CCCC)nn3)CC2)nc(N2CCN(C(=O)[C@H](Cc3ccc(O)cc3)n3cc(CCO)nn3)CC2)n1,135,3,20,99,90*
CC1(c2nnc(-c3cccc(Cl)c3)o2)CC(c2ccccc2F)=NO1 (stereo not given),107,7,15,107,6
CCn1c(N2CCN(CC(=O)c3ccc(OC)cc3)CC2)nc2ccccc21,2.0*[inhibitor],-18,x,2.0*[inhibitor],x
C/C=C/C(=O)Nc1cccc(C2=NOC3(C2)C[C@H](C(N)=O)N(C(=O)c2ccccc2C(=O)c2ccccc2)C3)c1 (stereo not given in full),95,-6,7,75,52*
COc1ccc(/C=C/C(=O)c2cc(F)ccc2OC(=O)c2ccccc2C)cc1OC,108,0,5,150*,-5
CC(=O)OCC1O[C@@H](O[C@@H]2C[C@H]3C(C)(C)[C@H](OC(C)=O)CC[C@]3(C)[C@H]3CC[C@]45C[C@]4(CC[C@H]5[C@@H](C)C[C@@H](O)[C@H](O)C(C)(C)O)[C@@]32C)[C@H](O)[C@@H](O)[C@@H]1O (stereo not given in full),99,5,25,95,93*
COc1ccc(-n2nc3c(N4CCC(C(=O)NCc5ccccc5C)CC4)nnc(C)c3c2C)cc1,102,-1,59*,96,17
C/C(=N/NC(=O)c1cccs1)c1c(C)[nH]n(-c2nc3ccccc3s2)c1=O,100,-1,-5,139*,-4
OC(CNCc1cccnc1)COc1ccc2ccccc2c1 (stereo not given),113,11,4,103,1
COc1cc(Cl)c(C)cc1NC(=O)CSC1=NCCS1,x,x,0,x,4
Cc1ccc(-n2c(=O)c3cc4c(=O)n(-c5ccc(C)c(C)c5)c(=O)c4c(C(=O)c4ccc(C(=O)O)cc4)c3c2=O)cc1C,29*[inhibitor],-12,27,48*[inhibitor],-25
ONc1cccnc1-n1nc(C(F)(F)F)cc1C(F)(F)F,79,-69,47*,86,-49
COc1ccc2c(c1)[nH]c1c(N3CCSCC3)ncnc12,73,-30,-2,67,-3
COc1cccc(CN2CCNC(=O)C2CC(=O)N(C)Cc2cnccn2)c1OC (stereo not given),100,-3,0,103,-3
Nc1c(C(=O)NCc2ccco2)c2nc3ccccc3nc2n1CCc1ccc(F)cc1,106,-1,78*,106,-17
Nc1nc(-c2cccnc2)nn1C(=O)c1ccc(Cl)cc1,-3.0*,2,x,96,x
CN1CCN(c2ccccc2NC(=O)COc2ccc(Cl)cc2)CC1,115,13,26,109,7
C#CCOCCOCCOCCNc1nc(N2CCN(C(=O)CCCCCCCCCCNC(=O)[C@H](CO)n3cc(CCCSC)nn3)CC2)nc(N2CCN(C(=O)CCCCCCCCCCNC(=O)[C@H](CCCCN)n3cc(C[C@@H](C)CC)nn3)CC2)n1,x,x,68*,x,118*
SMILES,MEKK2wt PB1 HTS,MEKK2 mut-MEK5,Apaf1 inhib,MEKK3 PB1 HTS,UBC13 polyUb
CCOc1ccc2nc(Cl)c(C3CC(c4ccco4)=NN3S(C)(=O)=O)cc2c1 (stereo not given),7.0*,0,6,90,-7
O=C(c1ccc(-c2ccccc2)cc1)C1CCCN(Cc2ccncc2)C1 (stereo not given),111,3,25,100,7
COc1cccc2c1C(=O)c1c(O)c3c(c(O)c1C2=O)C[C@@](O)(C(=O)CO)C[C@@H]3O[C@H]1C[C@H](N)[C@@H](O)[C@H](C)O1,7.0*,11,56*,99,-161
CCc1ccc(-c2csc(-c3c[nH]c4ccccc34)n2)cc1,132,1,17,108,18
COc1ccc(C(=O)Nn2c(SCC(=O)c3ccccc3)nc3ccccc3c2=O)cc1,x,x,14,x,83*
COc1ccc(C(=O)N/N=C/C2CC=CCC2)cc1OC (stereo not given),82,-10,-4,103,-22
C#CCOCCOCCOCCNc1nc(N2CCN(C(=O)CCCCCCCCCCNC(=O)Cn3cc(CCCCCN)nn3)CC2)nc(N2CCN(C(=O)CCCCCCCCCCNC(=O)[C@H](CO)n3cc(CCCCCN)nn3)CC2)n1,x,x,63*,x,117*
Cc1ccc2c(c1)c1c(n2CC(O)CN2CCOCC2)CCCC1 (stereo not given),19*,20,-2,102,-10
CCC(C)N(C(=O)COC(=O)c1cc([N+](=O)[O-])ccc1N1CCOCC1)C1CCS(=O)(=O)C1 (stereo not given),x,x,78*,x,-13
CS(=O)(=O)Nc1ccc(C2=NN(S(=O)(=O)c3ccc(F)cc3)C(c3ccco3)C2)cc1 (stereo not given),3.0*,18,-3,99,-5
O=C(N/N=C/c1ccncc1)c1cccc(NC(=O)c2ccc(Cl)cc2)c1,66,-3,-24,54*[inhibitor],2
O=C(c1cccc(Cl)c1)N1CCC(N2CCC(C(=O)N3CCCC3)CC2)CC1,100,0,18,97,-7
COc1ccc(N(CC(=O)N2CCN(c3ccc(F)cc3)CC2)S(=O)(=O)c2c(C)noc2C)cc1,96,2,15,97,2
O=C(c1nn(-c2ccccc2)c(=O)c2ccccc12)N1CCN(c2ncccn2)CC1,94,-5,11,103,-4
Cc1ccc(S(=O)(=O)Nc2ccccc2C(=O)N2CCN(C)CC2)cc1,105,12,-2,103,0
COc1ccc(NC(=O)Cn2cnc3ccccc3c2=O)cc1OC,98,-1,-14,97,4
CCN(CC)S(=O)(=O)c1ccc2[nH]c(=O)cc(C(=O)Nc3ccccc3N3CCOCC3)c2c1,x,x,-6,x,3
CC(=O)OCC(=O)[C@@]12OC3(CCCC3)O[C@@H]1C[C@H]1[C@@H]3CCC4=CC(=O)C=C[C@]4(C)[C@@]3(F)[C@@H](O)C[C@@]12C,-3.0*,3,14,85,9
N#Cc1ccc(C23CC4(C2)[C@H](CN(CC2CCCCC2)[C@@H]4c2ccccc2)C3c2ccc(C(F)(F)F)cc2)cc1 (stereo not given in full),125,10,42*,110,4
CCc1nnc(NC(=O)c2sc3nc4c(cc3c2N)CCCCC4)s1,106,2,5,139*,22
COc1ccc(NC(=O)Nc2nnc(C(C)(C)C)s2)cc1,-4.0*,6,-1,108,9
O=C1NC2=C(CCc3ccccc32)C(c2ccc(Br)cc2)N1 (stereo not given),67,-6,69*,63,-15

# Screening data deposited in PubChem BioAssay by several laboratories.
